Measured values from ChEMBL document CHEMBL3407388, “Synthesis, anticancer activity and molecular docking studies on a series of heterocyclic trans-cyanocombretastatin analogues as antitubulin agents” (2015).

Assays:
[1] = test system: MV4-11; experiment: Anti-leukemic activity against human MV4-11 cells assessed as cell dead after 24 to 48 hrs by annexin V-FITC/7-AAD staining-based flow cytometric analysis; assay type: functional; settings: for CC50: read-out: LD50 (the source's name)
Outline: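 MV4-11 cells grown in IMDM with 10% FBS, penicillin and streptomycin, seeded at 5 × 10^5/ml and treated. At 24 and 48 h they were stained with annexin V-FITC plus 1 μg/ml 7-AAD. Percent dead cells (annexin V+) was read by flow cytometry and expressed relative to the DMSO vehicle control.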

[2] = test system: Kasumi 1; experiment: Cytotoxicity against human Kasumi-1 cells assessed as apoptotic/dead cells after 24 to 48 hrs by annexin V-FITC/7-AAD staining-based flow cytometric analysis; assay type: functional
[3] = test system: K562; experiment: Cytotoxicity against human K562 cells assessed as apoptotic/dead cells after 24 to 48 hrs by annexin V-FITC/7-AAD staining-based flow cytometric analysis; assay type: functional
[4] = (§1) Cytotoxicity against human MLL-ENL cells assessed as apoptotic/dead cells after 24 to 48 hrs by annexin V-FITC/7-AAD staining-based flow cytometric analysis; assay type: functional; settings: read-out: LD50 (the source's name)
[5] = organism: Homo sapiens; experiment: as §1; assay type: functional
[6] = test system: Kasumi-4; experiment: (§2) Cytotoxicity against human Kasumi-4 cells assessed as apoptotic/dead cells after 24 to 48 hrs by annexin V-FITC/7-AAD staining-based flow cytometric analysis; assay type: functional
[7] = as §2; assay type: functional; settings: read-out: LD50 (the source's name)
[8] = test system: HL-60; experiment: (§3) Cytotoxicity against human HL60 cells assessed as apoptotic/dead cells after 24 to 48 hrs by annexin V-FITC/7-AAD staining-based flow cytometric analysis; assay type: functional
[9] = as §3; assay type: functional; settings: HL-60, read-out: LD50 (the source's name)
[10] = Cytotoxicity against human primary blast crisis phase of chronic myeloid leukemia cells assessed as apoptotic/dead cells at 25 nM measured at 96 hrs by CD45-APC-H7/ annexin V-FITC/7-AAD staining-based flow cytometric analysis relative to control; assay type: functional, Leukemia cell
Outline: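 Thawed cryopreserved primary blast-crisis CML cells were treated and read at 24, 48 and 96 h time-points. Staining used CD45-APC-H7, annexin V-FITC and 7-AAD. Apoptotic/dead cells were scored by flow cytometry as percent annexin V+ blasts, normalized to the DMSO control.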

[11] = test system: Leukemia cell; experiment: Cytotoxicity against human primary blast crisis phase of chronic myeloid leukemia cells assessed as apoptotic/dead cells at 25 to 200 nM by CD45-APC-H7/ annexin V-FITC/7-AAD staining-based flow cytometric analysis; assay type: functional; settings: TDE = time-dependent effect
Outline: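 Cryopreserved primary blast-crisis CML samples, obtained with informed consent and IRB approval, were thawed, cultured and treated with the indicated doses. At 48 h they were stained with CD45-APC-H7, then annexin V-FITC and 7-AAD. Percent annexin V+ blasts by flow cytometry, normalized to the DMSO control.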

[12] = target: Tubulin (Homo sapiens) (UniProt P68371+Q9H4B7+P0DPH7+P68366+Q13509+Q71U36+P04350+Q3ZCM7+P07437+P68363+Q9BQE3+Q6PEY2+Q13885+Q9BVA1+Q9BUF5); experiment: Inhibition of tubulin polymerization in human MV4-11 cells at 50 nM after 2 hrs by immunoblot analysis relative to control; assay type: cell-based
Outline: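 MV4-11 AML cells were exposed for 2 h to 25, 50 or 100 nM compound. Free tubulin (supernatant) and polymerized tubulin (pellet) were separated and detected by anti-tubulin immunoblot.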

[13] = test system: TF-1; experiment: (§4) Cytotoxicity against human TF1 cells assessed as apoptotic/dead cells after 24 to 48 hrs by annexin V-FITC/7-AAD staining-based flow cytometric analysis; assay type: functional
[14] = as §4; assay type: functional; settings: TF-1, read-out: LD50 (the source's name)
[15] = test system: THP-1; experiment: Cytotoxicity against human THP1 cells assessed as apoptotic/dead cells after 24 to 48 hrs by annexin V-FITC/7-AAD staining-based flow cytometric analysis; assay type: functional
[16] = test system: MOLM-13; experiment: Cytotoxicity against human MOLM13 cells assessed as apoptotic/dead cells after 24 to 48 hrs by annexin V-FITC/7-AAD staining-based flow cytometric analysis; assay type: functional
[17] = test system: KCL-22; experiment: (§5) Cytotoxicity against human KCL22 cells assessed as apoptotic/dead cells after 24 to 48 hrs by annexin V-FITC/7-AAD staining-based flow cytometric analysis; assay type: functional
[18] = as §5; assay type: functional; settings: KCL-22, read-out: LD50 (the source's name)
[19] = test system: TUR; experiment: Cytotoxicity against human TUR cells assessed as apoptotic/dead cells after 24 to 48 hrs by annexin V-FITC/7-AAD staining-based flow cytometric analysis; assay type: functional
[20] = (§6) Cytotoxicity against human KG1 cells assessed as apoptotic/dead cells after 24 to 48 hrs by annexin V-FITC/7-AAD staining-based flow cytometric analysis; assay type: functional; settings: KG-1, read-out: LD50 (the source's name)
[21] = test system: KG-1; experiment: as §6; assay type: functional
[22] = read-out: LD50 (the source's name)

COc1ccc(/C(C#N)=C/c2nc3ccccc3s2)cc1OC
CC50 [1]: 1220 nM

COc1cc(/C(C#N)=C/c2csc3ccccc23)cc(OC)c1OC
Activity [1]: Dose-dependent effect
CC50 [1]: 180 nM

COc1cc(OC)cc(/C(C#N)=C/c2cc3ccccc3o2)c1
CC50 [1]: 1170 nM

COc1cc(/C(C#N)=C/c2cc3ccccc3s2)cc(OC)c1OC
Activity [2]: Dose-dependent effect
CC50 [2, 22]: 151 nM
CC50 [1]: 18 nM
Activity [3]: Dose-dependent effect
CC50 [3, 22]: 99.5 nM
CC50 [4]: 271 nM
Activity [5]: Dose-dependent effect
Activity [6]: Dose-dependent effect
CC50 [7]: 156 nM
Activity [8]: Dose-dependent effect
CC50 [9]: 120 nM
Activity [10]: >50%
Activity [11]: tde
inhibition [12]: > 50%
Activity [13]: Dose-dependent effect
CC50 [14]: 79.5 nM
Activity [15]: Dose-dependent effect
CC50 [15, 22]: 227 nM
Activity [16]: Dose-dependent effect
CC50 [16, 22]: 83 nM
Activity [17]: Dose-dependent effect
CC50 [18]: 114 nM
Activity [19]: Dose-dependent effect
CC50 [19, 22]: 93 nM
CC50 [20]: 113 nM
Activity [21]: Dose-dependent effect

COc1ccc(/C(C#N)=C/c2cc3ccccc3s2)cc1OC
CC50 [1]: 6060 nM
